# Measurements: ChEMBL document CHEMBL4257550, “Novel hybrids derived from aspirin and chalcones potently suppress colorectal cancer in vitro and in vivo” (Medchemcomm, 2018)
# Calls of active or inactive are those of the source. The calls are words filed in the database; no cut-off is given here.
# Assays:
# DLD-1 [1] = experiment: Antiproliferative activity against human DLD1 cells at 10 uM after 72 hrs by MTT assay relative to control; assay type: functional
# Method in brief: (§1)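 Cells treated with or without compound at 10 μM for 72 h, proliferation measured by MTT (4 h, formazan in DMSO, 570 nm). Inhibition (%) relative to untreated cells; mean ± SD of three independent experiments.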
# HCT-8 [2] = experiment: Antiproliferative activity against human HCT8 cells at 10 uM after 72 hrs by MTT assay relative to control; assay type: functional; method in brief: as §1
# [3] = Cytotoxicity against human CCD-841 cells after 72 hrs by MTT assay; assay type: cell-based; conditions: CCD-841, 72 h
# Method in brief: (§2)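 HCT-8, DLD-1 and CCD841 cells seeded in 96-well plates, exposed to vehicle or compound for 72 h. MTT (5 mg/mL in PBS) added for a further 4 h, formazan dissolved in DMSO, absorbance read at 570 nm. IC50 taken as the concentration inhibiting 50% of proliferation; mean ± SD of three independent experiments.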
# HCT-8 [4] = experiment: Cell cycle arrest in human HCT8 cells assessed as accumulation at G2 phase at 10 uM after 24 hrs by propidium iodide staining based flow cytometry (reference value: 23.77%); assay type: functional
# HCT-8 [5] = experiment: Induction of apoptosis in human HCT8 cells assessed as late apoptotic cells at 2.5 uM after 24 hrs by Annexin V-FITC/propidium iodide staining based flow cytometry (reference value: 2.4%); assay type: functional
# HCT-8 [6] = experiment: Cell cycle arrest in human HCT8 cells assessed as accumulation at G2 phase at 2.5 uM after 24 hrs by propidium iodide staining based flow cytometry (reference value: 23.77%); assay type: functional
# HCT-8 [7] = experiment: Induction of reactive oxygen species generation in human HCT8 cells at 2.5 to 10 uM after 24 hrs by DCFH-DA staining based flow cytometry; assay type: functional, cell-based
# Method in brief: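 HCT-8 cells exposed to 0, 2.5, 5 or 10 μM for 24 h, loaded with 10 μM DCFH-DA at 37 °C for 20 min, washed three times in PBS. Intracellular ROS as DCF fluorescence by flow cytometry, Ex/Em 488/530 nm.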
# HCT-8 [8] = experiment: Induction of apoptosis in human HCT8 cells assessed as late apoptotic cells at 10 uM after 24 hrs by Annexin V-FITC/propidium iodide staining based flow cytometry (reference value: 2.4%); assay type: functional
# HCT-8 [9] = experiment: Cell cycle arrest in human HCT8 cells assessed as accumulation at G1 phase at 5 uM after 24 hrs by propidium iodide staining based flow cytometry (reference value: 48.08%); assay type: functional
# HCT-8 [10] = experiment: Cell cycle arrest in human HCT8 cells assessed as accumulation at S phase at 10 uM after 24 hrs by propidium iodide staining based flow cytometry (reference value: 36.19%); assay type: functional
# HCT-8 [11] = experiment: Cell cycle arrest in human HCT8 cells assessed as accumulation at G2 phase at 5 uM after 24 hrs by propidium iodide staining based flow cytometry (reference value: 23.77%); assay type: functional
# HCT-8 [12] = experiment: Antitumor activity against human HCT8 cells xenografted in BALB/c mouse assessed as reduction in tumor volume at 60 mg/kg, ip administered daily for 32 days measured every 4 days during compound dosing; assay type: functional, organism-based
# Method in brief: (§3)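 Male BALB/c nude mice (5–6 weeks, 18–20 g) inoculated s.c. with 1 × 10^7 HCT-8 cells. At tumours of 180–200 mm³, mice randomized and dosed i.p. daily for 32 days with 60 mg/kg or an equal volume of Tween 80/PBS (5:95) vehicle. Caliper length and width every 4 days, TV = width² × length/2. Tumour weight and body weight also recorded; n = 6 per group, mean ± SD.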
# HCT-8 [13] = experiment: Cell cycle arrest in human HCT8 cells assessed as accumulation at G1 phase at 10 uM after 24 hrs by propidium iodide staining based flow cytometry (reference value: 48.08%); assay type: functional
# HCT-8 [14] = experiment: Induction of apoptosis in human HCT8 cells assessed as early apoptotic cells at 5 uM after 24 hrs by Annexin V-FITC/propidium iodide staining based flow cytometry (reference value: 0.25%); assay type: functional
# DLD-1 [15] = experiment: Antiproliferative activity against human DLD1 cells after 72 hrs by MTT assay; assay type: functional, cell-based; conditions: DLD-1, 72 h; method in brief: as §2
# Mus musculus = experiment: Toxicity in BALB/c mouse xenografted with human HCT8 cells assessed as change in body weight at 60 mg/kg, ip administered daily for 32 days; assay type: organism-based; conditions: in vivo, 768 h; method in brief: as §3
# HCT-8 [16] = experiment: Cell cycle arrest in human HCT8 cells assessed as accumulation at S phase at 5 uM after 24 hrs by propidium iodide staining based flow cytometry (reference value: 36.19%); assay type: functional
# HCT-8 [17] = experiment: Induction of apoptosis in human HCT8 cells assessed as increase in cleaved caspase3 expression after 24 hrs by Western blotting analysis; assay type: functional, cell-based
# Method in brief: (§4)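 HCT-8 cells (1 × 10^6/well, six-well plates) left overnight, then given 0.1% DMSO or compound (0, 2.5, 5, 10 μM) for 24 h. Lysed 30 min at 4 °C, cleared at 15000 rpm, protein by BCA. 20 μg per lane on 7.5% SDS-PAGE, moved to PVDF, blocked in 5% milk/TBS-0.05% Tween 20. Probed for caspase 3, cleaved caspase 3, PARP, cleaved PARP and GAPDH; ECL detection.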
# HCT-8 [18] = experiment: Cell cycle arrest in human HCT8 cells assessed as accumulation at S phase at 2.5 uM after 24 hrs by propidium iodide staining based flow cytometry (reference value: 36.19%); assay type: functional
# HCT-8 [19] = experiment: Cell cycle arrest in human HCT8 cells assessed as accumulation at G1 phase at 2.5 uM after 24 hrs by propidium iodide staining based flow cytometry (reference value: 48.08%); assay type: functional
# HCT-8 [20] = experiment: Antiproliferative activity against human HCT8 cells after 72 hrs by MTT assay; assay type: functional, cell-based; conditions: HCT-8, 72 h; method in brief: as §2
# HCT-8 [21] = experiment: Induction of apoptosis in human HCT8 cells after 24 hrs by Annexin V-FITC/propidium iodide staining based flow cytometry; assay type: functional, cell-based
# HCT-8 [22] = experiment: Cell cycle arrest in human HCT8 cells assessed as accumulation at G0/G1 phase after 24 hrs by propidium iodide staining based flow cytometry; assay type: functional
# HCT-8 [23] = experiment: Induction of apoptosis in human HCT8 cells assessed as early apoptotic cells at 10 uM after 24 hrs by Annexin V-FITC/propidium iodide staining based flow cytometry (reference value: 0.25%); assay type: functional
# HCT-8 [24] = experiment: Antitumor activity against human HCT8 cells xenografted in BALB/c mouse assessed as reduction in tumor weight at 60 mg/kg, ip administered daily for 32 days measured every 4 days during compound dosing relative to control; assay type: functional; parameters: scale not given: the % may be the effect or the level left; method in brief: as §3
# HCT-8 [25] = experiment: Induction of apoptosis in human HCT8 cells assessed as late apoptotic cells at 5 uM after 24 hrs by Annexin V-FITC/propidium iodide staining based flow cytometry (reference value: 2.4%); assay type: functional
# HCT-8 [26] = experiment: Induction of apoptosis in human HCT8 cells assessed as early apoptotic cells at 2.5 uM after 24 hrs by Annexin V-FITC/propidium iodide staining based flow cytometry (reference value: 0.25%); assay type: functional
# HCT-8 [27] = experiment: Induction of apoptosis in human HCT8 cells assessed as increase in cleaved PARP expression after 24 hrs by Western blotting analysis; assay type: functional, cell-based; method in brief: as §4
# [28] = Selectivity index, ratio of IC50 for human CCD-841 cells to IC50 for DLD1 human cells; assay type: toxicity; conditions: CCD-841 cells versus DLD1 cells
# Method in brief: (§5)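 Ratio of the CCD841 MTT IC50 to the HCT-8 or DLD-1 IC50, each IC50 from a 72 h MTT assay (570 nm), mean of three independent experiments.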
# [29] = Selectivity index, ratio of IC50 for human CCD-841 cells to IC50 for HCT8 human cells; assay type: toxicity; conditions: CCD-841 cells versus HCT8 cells, read-out: Ratio IC50; method in brief: as §5
# DLD-1 [30] = experiment: Antiproliferative activity against human DLD1 cells after 72 hrs in presence of ASA by MTT assay; assay type: functional, cell-based; conditions: DLD-1, 72 h; method in brief: as §2
# HCT-8 [31] = experiment: Antiproliferative activity against human HCT8 cells after 72 hrs in presence of ASA by MTT assay; assay type: functional, cell-based; conditions: HCT-8, 72 h; method in brief: as §2
compound,measurement,setting,value
COc1ccc(/C=C/C(=O)c2ccc(Cl)cc2)c(OC(=O)c2ccccc2OC(C)=O)c1,Activity,DLD-1 [1],Active
same,Activity,HCT-8 [2],Active
O=c1[nH]cc(F)c(=O)[nH]1 [FLUOROURACIL],IC50,[3],35.7 µM
COc1ccc(C(=O)/C=C/c2ccccc2OC(=O)c2ccccc2OC(C)=O)cc1,Activity,DLD-1 [1],Active
same,Activity,HCT-8 [2],Active
CC(=O)Oc1ccccc1C(=O)Oc1ccccc1/C=C/C(=O)c1ccc(Cl)cc1,Activity,DLD-1 [1],>50%
same,Activity,HCT-8 [2],>50%
COc1ccc(OC(=O)c2ccccc2OC(C)=O)c(/C=C/C(=O)c2ccc(Cl)cc2)c1,IC50,[3],19.4 µM
same,Activity,DLD-1 [1],>50%
same,Activity,HCT-8 [4],8.77%
same,Activity,HCT-8 [5],6.41%
same,Activity,HCT-8 [6],17.76%
same,Activity,HCT-8 [7],Active
same,Activity,HCT-8 [8],37.01%
same,Activity,HCT-8 [9],51.03%
same,Activity,HCT-8 [10],34.77%
same,Activity,HCT-8 [11],10.82%
same,Activity,HCT-8 [12],Active
same,Activity,HCT-8 [13],56.46%
same,Activity,HCT-8 [14],14.22%
same,IC50,DLD-1 [15],2.7 µM
same,Activity,Mus musculus,Non-Toxic
same,Activity,HCT-8 [2],>50%
same,Activity,HCT-8 [16],38.16%
same,Activity,HCT-8 [17],Dose-dependent effect
same,Activity,HCT-8 [18],34.16%
same,Activity,HCT-8 [19],48.08%
same,IC50,HCT-8 [20],2.4 µM
same,Activity,HCT-8 [21],Dose-dependent effect
same,Activity,HCT-8 [22],Dose-dependent effect
same,Activity,HCT-8 [23],21.46%
same,Activity,HCT-8 [24],42%
same,Activity,HCT-8 [25],13.49%
same,Activity,HCT-8 [26],9.7%
same,Activity,HCT-8 [27],Dose-dependent effect
same,selectivity ratio,[28],7.2
same,selectivity ratio,[29],8
CC(=O)Oc1ccccc1C(=O)Oc1ccccc1/C=C/C(=O)c1ccc(Br)cc1,Activity,DLD-1 [1],Active
same,Activity,HCT-8 [2],Active
CC(=O)Oc1ccccc1C(=O)Oc1ccc(C)cc1/C=C/C(=O)c1ccc(Cl)cc1,Activity,DLD-1 [1],Active
same,Activity,HCT-8 [2],Active
CC(=O)Oc1ccccc1C(=O)Oc1ccccc1/C=C/C(=O)c1ccc(C#N)cc1,Activity,DLD-1 [1],Active
same,Activity,HCT-8 [2],Active
CC(=O)Oc1ccccc1C(=O)O [ASPIRIN],IC50,DLD-1 [15],> 100 µM
same,IC50,HCT-8 [20],> 100 µM
COc1ccc(O)c(/C=C/C(=O)c2ccc(Cl)cc2)c1,IC50,DLD-1 [30],6.9 µM
same,IC50,DLD-1 [15],14.7 µM
same,IC50,HCT-8 [20],19.7 µM
same,IC50,HCT-8 [31],6.3 µM
CC(=O)Oc1ccccc1C(=O)Oc1ccc(Cl)cc1/C=C/C(=O)c1ccc(Cl)cc1,Activity,DLD-1 [1],Active
same,Activity,HCT-8 [2],Active
CC(=O)Oc1ccccc1C(=O)Oc1ccc(Br)cc1/C=C/C(=O)c1ccc(Cl)cc1,Activity,DLD-1 [1],Active
same,Activity,HCT-8 [2],Active
COc1cccc(/C=C/C(=O)c2ccc(Cl)cc2)c1OC(=O)c1ccccc1OC(C)=O,Activity,DLD-1 [1],Active
same,Activity,HCT-8 [2],Active
CC(=O)Oc1ccccc1C(=O)Oc1ccccc1/C=C/C(=O)c1ccc(C)cc1,Activity,DLD-1 [1],Active
same,Activity,HCT-8 [2],Active
O=C(/C=C/c1cc(F)ccc1O)c1ccc(Cl)cc1,IC50,DLD-1 [30],8 µM
same,IC50,DLD-1 [15],13.2 µM
same,IC50,HCT-8 [20],25.6 µM
same,IC50,HCT-8 [31],9.3 µM
CC(=O)Oc1ccccc1C(=O)Oc1ccc(F)cc1/C=C/C(=O)c1ccc(Cl)cc1,Activity,DLD-1 [1],>50%
same,IC50,DLD-1 [15],3.5 µM
same,Activity,HCT-8 [2],>50%
same,IC50,HCT-8 [20],2.7 µM
CC(=O)Oc1ccccc1C(=O)Oc1ccccc1/C=C/C(=O)c1ccc([N+](=O)[O-])cc1,Activity,DLD-1 [1],>50%
same,Activity,HCT-8 [2],>50%
